Each structure is given as a SMILES string. A value given as a limit tells only on which side of the number the result lay.

The IC50 is the point on the concentration scale where inhibition reaches its midpoint. High values mean weaker potency in that assay, low ones greater potency in that assay.

Test [1] concerns HEK-293T. The test is described as follows: Antiproliferative activity against human 293T cells after 48 hrs. The format is functional, cell-based. The essentials: (§1)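 Cells kept in DMEM with 10% FBS/glutamine/antibiotics, 37 °C, 5% CO2; 2 × 10⁴ cells seeded, after 24 h exposed to compounds (0.01–100 µM) for 48 h. Part of the supernatant was removed, CellTiter 96 Aqueous reagent added, 2 h further incubation at 37 °C, absorbance at 490 nm read; IC50 derived. Huh7 is a hepatoma line, 293T renal epithelial.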

In test [2] the test system is Huh-7. In words: Antiproliferative activity against human Huh7 cells after 48 hrs. The format is functional, cell-based. To be noted: Huh-7, 48 h. Summed up: as §1
Test [3] deals with SNU-398. In words: Cell cycle arrest in SNU398 cells by accumulation at G2/M phase at 5000 nM. The format is functional, Homo sapiens. The essentials:
(§2)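 SNU-398 hepatoma cells (5 × 10⁵) seeded, grown 24 h, then 48 h with compound or carrier alone. Harvested, PBS-washed twice, stained with a cell cycle analysis kit, analysed by flow cytometry; cell cycle phase percentages estimated, G2/M fraction reported.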

For test [4], the system named is SNU-398. In words: Cell cycle arrest in SNU398 cells by accumulation at G2/M phase at 50 nM. The format is functional, Homo sapiens. The essentials:
as §2

For test [5], the system named is SNU-398. In words: Cell cycle arrest in SNU398 cells by accumulation at G2/M phase at 500 nM. The format is functional, Homo sapiens. Summed up: as §2
Test [6] concerns the target Tubulin. The test is described as follows: Inhibition of tubulin polymerization. The format is protein-complex assay, Homo sapiens. The essentials: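 Tubulin polymerization kit used; components added to wells at 0 °C with 340 nm baselines, then assembly followed at 0 °C and 37 °C and measured turbidimetrically. Compounds tested at 0, 3, 10 and 30 µM; IC50 calculated from the polymerization data.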

Take `O=C(/C=C/c1cccc2ccccc12)c1ccc(NC(=O)c2cccs2)cc1`: the concentration for half-maximal inhibition (IC50) in test [1] and in test [2] was > 100 µM each time.
In the case of `O=C(/C=C/c1ccccn1)c1ccc(NC(=O)c2ccco2)cc1`, the IC50 in test [1] came out at 9.8 µM; in test [2] it was 9.9 µM. The Activity in test [3] came to 46.6%; in test [4] it was 36.3%; in test [5], 36.3%.
Take `CCOc1ccc(C(C)(C)C(=O)Nc2ccc(C(=O)/C=C/c3ccccn3)cc2)cc1`: the IC50 in test [1] and in test [2] was > 100 µM each time.
Regarding `CN(C)CC(=O)Nc1ccc(C(=O)/C=C/c2ccccn2)cc1`, the IC50 in test [1] amounted to 8.2 µM; in test [2], 8.4 µM; in test [6], 19.8 µM. The Activity turned out to be 43% in test [3], 31.9% in test [4] and 32.7% in test [5].
In the case of `CC(=O)Nc1ccc(C(=O)/C=C/c2ccccn2)cc1`, the IC50 in test [1] was 13.7 µM; in test [2], 9.6 µM; in test [6], 15.7 µM. Further, the values for the Activity in test [3], in test [4] and in test [5] were 43.3%, 37.7% and 37.1%, respectively.
`O=C(/C=C/c1ccccn1)c1ccccc1` [WR-190433]: the values for the IC50 in test [1], in test [2] and in test [6] were 13.8 µM, 14.3 µM and > 30 µM, respectively.

For the origin of these results see ChEMBL document CHEMBL1137260, “Design and biological evaluation of novel tubulin inhibitors as antimitotic agents using a pharmacophore binding model with tubulin” (J Med Chem, 2006).
